# In ChEMBL document CHEMBL1143730, “Probing the bioactive constituents from chemotypes of the sponge Psammocinia aff. bulbosa” (J Nat Prod, 2007):
# Legend:
# HCT-116 [1] = test: Survivability of human HCT116 cells assessed as cell kill at >=3 ng/mL after 2 hrs; assay type: functional
# HCT-116 [2] = test: Antitumor activity in human HCT116 tumor-bearing SCID mouse at 62 ug/kg bolus injection after 23 days relative to control; assay type: functional
# Method in brief: (§1)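 SCID mice (>17 g, weights within 5 g) implanted subcutaneously with 10⁶ tissue-culture-derived HCT-116 cells, 5 per group. Starting 1 day after inoculation, a single intravenous tail-vein bolus (drug at […], 0.25 mL) was given in DMSO diluted 1:1 with Cremophor–propylene glycol (40:60), then ≥20-fold in saline. Tumor weight followed daily. Minimum %T/C reported. Sacrifice at day 30.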
# HT-29 = test: Growth inhibition of HT29 cells; assay type: functional, cell-based; conditions: Homo sapiens
# Method in brief: (§2)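 Cells seeded at 5×10^4 per T25 flask in RPMI 1640 with 15% BCS, pen/strep and glutamine. After 3 days (log phase, 5×10^5 cells/flask), compound was added at 10 to 10^-5 μg/mL. After 3 more days, cells were trypsinized and viable and dead cells counted by 0.08% trypan blue exclusion. IC50 determined.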
# HCT-116 [3] = test: Survivability of human HCT116 cells assessed as cell kill at >=120 pg/mL after 168 hrs; assay type: functional
# L1210 = test: Growth inhibition of L1210 cells; assay type: functional, cell-based; conditions: Mus musculus; method in brief: as §2
# [4] = Growth inhibition of H125 cells; assay type: functional, cell-based; conditions: Homo sapiens, NCI-H125; method in brief: as §2
# HCT-116 [5] = test: Survivability of human HCT116 cells assessed as cell kill at >= 2 ng/mL after 24 hrs; assay type: functional
# Mus musculus = test: Toxicity in SCID mouse at 125 ug/kg bolus injection; assay type: organism-based; conditions: in vivo, 0.125 mg/kg
# Method in brief: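 HCT-116 tumor-bearing SCID mice (>17 g, 5 per group). Single intravenous tail-vein bolus of 125 μg/kg (drug at […], 0.25 mL) started 1 day after subcutaneous inoculation of 10⁶ cells. Vehicle was DMSO diluted 1:1 with Cremophor–propylene glycol (40:60), then ≥20-fold in saline. Mice were monitored until sacrifice at day 30.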
# HCT-116 [6] = test: Antitumor activity in human HCT116 tumor-bearing SCID mouse at 31 ug/kg bolus injection after 23 days relative to control; assay type: functional; method in brief: as §1
# MDA-MB-231 = test: Growth inhibition of MDA-MB-231 cells; assay type: functional, cell-based; conditions: Homo sapiens; method in brief: as §2
smiles,measurement,setting,value
C=C(C)C[C@H](OC)[C@H](O)C(=O)N[C@@H](OC)C1C[C@@H](O)C(C)(C)[C@@H](C[C@H](O)[C@@H](C)[C@@H]2Cc3c(C)c(O)cc(O)c3C(=O)O2)O1 (stereo not given in full) [IRCINIASTATIN],Survival,HCT-116 [1],90%
same,Activity,HCT-116 [2],75%
same,IC50,HT-29,5 ng/mL
same,Survival,HCT-116 [3],90%
same,IC50,L1210,0.18 ng/mL
same,IC50,[4],0.12 ng/mL
same,Survival,HCT-116 [5],90%
same,Activity,Mus musculus,Toxic
same,Activity,HCT-116 [6],86%
same,IC50,MDA-MB-231,0.2 ng/mL
